From ChEMBL document CHEMBL2396539, “Asymmetric synthesis of the four diastereoisomers of a novel non-steroidal farnesoid X receptor (FXR) agonist: role of the chirality on the biological activity” (Bioorg Med Chem, 2013) come the findings set out here.

The EC50 is the concentration that produces a half-maximal response.

The first experiment addresses T1, Bile acid receptor (Homo sapiens, UniProt Q96RI1).
T1 sequence (Q96RI1 whole entry): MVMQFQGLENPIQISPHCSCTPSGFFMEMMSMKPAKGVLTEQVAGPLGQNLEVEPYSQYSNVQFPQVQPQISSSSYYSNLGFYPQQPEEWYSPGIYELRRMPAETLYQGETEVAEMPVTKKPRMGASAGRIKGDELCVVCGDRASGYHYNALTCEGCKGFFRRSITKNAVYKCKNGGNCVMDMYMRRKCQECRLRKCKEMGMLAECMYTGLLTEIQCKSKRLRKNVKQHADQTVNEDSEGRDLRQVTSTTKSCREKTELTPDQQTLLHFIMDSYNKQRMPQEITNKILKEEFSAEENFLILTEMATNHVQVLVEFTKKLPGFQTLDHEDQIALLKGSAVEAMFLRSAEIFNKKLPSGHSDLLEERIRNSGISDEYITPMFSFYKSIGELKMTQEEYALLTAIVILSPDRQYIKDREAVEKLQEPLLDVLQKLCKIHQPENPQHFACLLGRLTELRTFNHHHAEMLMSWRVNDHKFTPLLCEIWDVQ
The experiment in a line: Agonist activity at GST-tagged human FXR LBD assessed as recruitment of biotinylated SRC-1 peptide after 30 mins by AlphaScreen assay. The essentials:
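Human FXR ligand-binding domain fused to GST was incubated with the ligand at increasing concentrations together with biotinylated SRC-1 peptide. Ligand-dependent recruitment of the coactivator peptide was read out by AlphaScreen. Where tested, compounds were single diastereoisomers or a mixture of syn- and anti-couples.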
On the technique in general: In Alpha technology, singlet oxygen from a donor bead excites a nearby acceptor bead.
Take `Cc1ccccc1-n1nc(C)c2c1NC(=O)CS[C@H]2c1ccc(Oc2ccccc2)cc1` (racemic): the EC50 is 14 µM. The same measure, in the same setting: then `Cc1ccccc1-n1nc(C)c2c1NC(=O)[C@H](C)S[C@@H]2c1ccc(Oc2ccccc2)cc1` [listing 1 of 2 here], with 1.4 µM; and `Cc1ccccc1-n1nc(C)c2c1NC(=O)[C@H](C)S[C@@H]2c1ccc(Oc2ccccc2)cc1` (racemic) [listing 1 of 2 here], with 3 µM. On the same count and under the same terms, with `Cc1ccccc1-n1nc(C)c2c1NC(=O)[C@@H](C)S[C@@H]2c1ccc(Oc2ccccc2)cc1` the figure was more than 150 µM; with `CCC[C@@H]1S[C@H](c2ccc(Oc3ccccc3)cc2)c2c(C)nn(-c3ccccc3C)c2NC1=O` (racemic), more than 150 µM; with `Cc1ccccc1-n1ncc2c1NC(=O)[C@H](C)S[C@@H]2c1ccc(Oc2ccccc2)cc1` (racemic), more than 150 µM. Same read-out and setting: with `CCC1SC(c2ccc(Oc3ccccc3)cc2)c2c(C)nn(-c3ccccc3C)c2NC1=O` (mixture of isomers) the figure was 3 µM. In the case of `CCc1nn(-c2ccccc2C)c2c1[C@@H](c1ccc(Oc3ccccc3)cc1)S[C@@H](C)C(=O)N2` (racemic), the EC50 stood at 2 µM.

`Cc1ccccc1-n1nc(C)c2c1NC(=O)[C@H](C)S[C@H]2c1ccc(Oc2ccccc2)cc1`: the EC50 was more than 150 µM. With `Cc1ccccc1-n1nc(C)c2c1NC(=O)[C@@H](C)S[C@H]2c1ccc(Oc2ccccc2)cc1`, the EC50 is more than 150 µM.

In another experiment the target is T2, Bile acid receptor (Homo sapiens) (UniProt Q96RI1).
T2 sequence (whole entry): T1 sequence (Q96RI1 whole entry)
The experiment can be described thus: Agonist activity at GST-tagged human FXR LBD assessed as recruitment of biotinylated SRC-1 peptide after 30 mins by AlphaScreen assay relative to CDCA.
Turning to `Cc1ccccc1-n1nc(C)c2c1NC(=O)CS[C@H]2c1ccc(Oc2ccccc2)cc1` (racemic), the Efficacy was found to be 8%. On the same count and under the same terms, with `CCC1SC(c2ccc(Oc3ccccc3)cc2)c2c(C)nn(-c3ccccc3C)c2NC1=O` (mixture of isomers) the figure was 35%; with `CCc1nn(-c2ccccc2C)c2c1[C@@H](c1ccc(Oc3ccccc3)cc1)S[C@@H](C)C(=O)N2` (racemic), 140%; with `Cc1ccccc1-n1nc(C)c2c1NC(=O)[C@H](C)S[C@@H]2c1ccc(Oc2ccccc2)cc1` (racemic) [listing 2 of 2 here], 150%. With `Cc1ccccc1-n1nc(C)c2c1NC(=O)[C@H](C)S[C@@H]2c1ccc(Oc2ccccc2)cc1` [listing 2 of 2 here], the Efficacy amounted to 130%.
